Screens as filed in PubChem BioAssay.
Only some compounds are listed: those with a hit (about 2.4% of all), similar ones and a draw of the others.
CTSL1 counter: Fasciola hepatica cathepsin L1 inhibitors, primary screen, counter-screen for PFM18AAP inhibitor project, biochemical, QFRET, fluorogenic peptide substrate. recombinant F. hepatica cathepsin L1, Z-Leu-Arg-MCA fluorescence. inhibition, % at 5.96 µM. hit rate 0.49% among 300,000;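 active means inhibition above the mean of all tested compounds plus 3 SD, set per screening campaign, cut at about 17% in these data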
T cruzi repl: inhibitors of intracellular T. cruzi growth, primary screen, luminescence, NIH3T3 host cells | T. cruzi beta-gal in NIH3T3, 90 h | hit rate 1.4% among 300,000 | AID 1885, 2009 | inhibition, % (concentration not given with the values);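 active means mean inhibition across valid replicates above about 55%, limit read from the data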;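 further: signal also drops with host cell toxicity which is not excluded here; higher percent means less beta-gal luminescence so fewer parasites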
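Read-out: Parasite load inhibition, % | Test system: Mouse NIH/3T3 fibroblasts infected with β-gal-expressing T. cruzi Tulahuen C4 | Amount: 5,000 cells/well | Medium: DMEM, 2% fetal bovine serum | Signal: GalScreen β-gal luminescence, detergent lysis, 60 min | Timing: 3 h attach, ≥90 h co-culture | Also added: Tulahuen C4 trypomastigotes, 5000/well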
PP5 inh: PP5 phosphatase inhibitors, primary screen, biochemical, fluorescence. Serine/threonine-protein phosphatase 5 (Homo sapiens), P53041. purified PP5c, OMFP substrate fluorescence. inhibition, % at 6.7 µM. hit rate 0.18% among 320,000. AID 1987, 2009;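 active means inhibition above the campaign's mean inhibition across all tested compounds plus 3 SD, cut at about 9.5% in these data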
Target sequence (P53041 whole entry, looked up): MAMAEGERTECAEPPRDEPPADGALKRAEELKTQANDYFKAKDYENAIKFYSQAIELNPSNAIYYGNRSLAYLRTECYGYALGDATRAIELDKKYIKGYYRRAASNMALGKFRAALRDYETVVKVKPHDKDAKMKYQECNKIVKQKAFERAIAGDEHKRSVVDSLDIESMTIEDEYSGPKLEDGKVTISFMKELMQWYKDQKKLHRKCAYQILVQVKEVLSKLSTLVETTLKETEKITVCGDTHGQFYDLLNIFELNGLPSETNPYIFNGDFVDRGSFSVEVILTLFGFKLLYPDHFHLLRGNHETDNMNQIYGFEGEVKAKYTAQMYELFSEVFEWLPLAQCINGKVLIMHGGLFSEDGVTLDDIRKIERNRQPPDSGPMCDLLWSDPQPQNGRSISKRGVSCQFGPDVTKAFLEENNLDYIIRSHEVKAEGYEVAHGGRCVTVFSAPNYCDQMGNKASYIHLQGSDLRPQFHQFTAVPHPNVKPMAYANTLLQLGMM
H9c2 protect: cardioprotection against H2O2-induced cell death, primary screen, uHTS, H9c2 cells, ATPLite luminescence. H9c2 cardiomyocytes, H2O2 injury protection, 2 h. protection from H2O2 cell death, % at 20 µM. hit rate 0.63% among 360,000. AID 588492, 2011;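 active means compounds giving at least 50% protection of heart cells from peroxide-induced death in the single-dose screen, raw or plate-pattern-corrected value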
p-CIP stab down: p/CIP-EGFP fusion destabilizers, primary screen, fluorescence, F442A cells; Q05BA5; 16 h; decrease of EGFP signal, % at 10 µM; hit rate 0.01% among 290,000; AID 1984, 2009;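 active means EGFP signal decrease of at least 30% at 10 µM or well 3 SD below plate mean, unless failing retest; inactive means the rest, including hits failing retest or dose response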
JMJD2C inh: inhibitors of GASC-1 histone demethylase, primary screen, biochemical, fluorescence, DELFIA europium; Lysine-specific demethylase 4C (Homo sapiens), Q9H3R0; GST-JMJD2C(1-420) H3K9me3 demethylation; inhibition, % at 2.35 µM; hit rate 0.069% among 330,000; AID 2099, 2009;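 active means more than half of a compound's replicate wells show inhibition beyond 50%, single wells judged on their own value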;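 further: signal counts dimethyl H3K9 product captured on neutravidin plate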
Of the large screens only hits and unclear results are named; the others gave an inactive call.

Cc1ccc2oc(=O)cc(CN3CCN(C/C=C/c4ccccc4)CC3)c2c1	T cruzi repl 56.6
Cc1oc(-c2cccc(Cl)c2)nc1CS(=O)(=O)CC(=O)NCCN1CCCC1	CTSL1 counter 90.5
NC(=O)N/N=C/c1c(O)ccc2oc3c(c12)CCCC3	none
Cc1ccc(C)c(OC(=O)c2cccc(S(=O)(=O)N3CCN(C)CC3)c2)c1	none
CC(C)(C)c1ccc(Cn2nnc3c(=O)[nH]c(C4CCCN(C(=O)c5cccs5)C4)nc32)cc1 (configuration not stated)	none
COc1ccc(C(=O)N[C@H](C(=O)Nc2nc3c(s2)CCCC3)C(C)C)cc1	none
CCCn1cc(CN2CCCC(C(=O)c3cccc(OC(C)C)c3)C2)c(C)n1 (configuration not stated)	T cruzi repl inconclusive
Cc1[nH]n2c(=O)cc(C(C)(C)C)nc2c1-c1ccccc1	T cruzi repl 59, H9c2 protect 53
COc1ccc(/C=C/CN2CCCC(CCC(=O)NCc3ccc(F)c(F)c3)C2)cc1 (configuration not stated)	T cruzi repl 67.9
CC(C)(Cc1ccccc1)/[N+]([O-])=C\c1ccc(C(F)(F)F)cc1	none (no result: p-CIP stab down)
COc1cccc(NC(=S)N2CCN(S(=O)(=O)c3ccccc3)CC2)c1	none (no result: CTSL1 counter, T cruzi repl, PP5 inh)
CCOc1ccc(CSC2=NCCN2)cc1[N+](=O)[O-]	none
O=C(CNC(=O)c1ccccc1F)N/N=C/c1cc(Br)ccc1OC(=O)/C=C/c1ccco1	H9c2 protect 57.0
NC(=O)CSc1nc2ccccc2c(=O)n1CCc1ccccc1	none
COc1ccc(C(=O)NNC(=O)CCc2nc3ccccc3c(=O)[nH]2)cc1	H9c2 protect 64 (no result: CTSL1 counter, T cruzi repl, PP5 inh, p-CIP stab down)
COc1ccc(-c2cc(C(=O)OCC(=O)c3c(N)n(C)c(=O)n(C)c3=O)c3ccccc3n2)cc1	none
O=C(CNC(=O)c1ccccc1Br)N/N=C/c1cc(Br)ccc1O	H9c2 protect 74.3
O=C(/C=C/c1cn(-c2ccccc2)nc1-c1cccnc1)N1CCCC1	none (no result: CTSL1 counter, PP5 inh)
Cc1ccc2oc(=O)c3cnn(CC(=O)NC4CCN(Cc5ccccc5)CC4)c3c2c1	T cruzi repl 57.1
CN(C)c1ccc(/C=N/NC(=O)CN2CCCCC2)cc1Br	none
O=C1CC(=O)N(Cc2ccco2)C(=O)N1	JMJD2C inh 52.4
Cc1ccc2sc(N(CCCN(C)C)C(=O)CN3C(=O)c4ccccc4C3=O)nc2c1C	T cruzi repl 58
COCc1cc(CN2CCCC(CNC(=O)c3ccc(F)cc3)C2)ccc1OC (configuration not stated)	T cruzi repl 81
O=C(NCCCN1CCCC1=O)C1CCN(S(=O)(=O)c2ccc(Cl)cc2)CC1	none (no result: CTSL1 counter, T cruzi repl, p-CIP stab down, JMJD2C inh)
Cc1nc2ccccc2c(=O)n1/N=C/c1c(O)ccc2ccccc12	H9c2 protect 74
O=C(CNC(=O)c1ccccc1Br)N/N=C/c1ccccc1O	none
Cc1cc(-c2ccc(S(=O)(=O)NCc3ccc(Cl)cc3)cc2)on1	none (no result: CTSL1 counter, T cruzi repl, PP5 inh, p-CIP stab down, JMJD2C inh)
CCOc1ccc(NC(=O)COC(=O)Cc2ccsc2)cc1	none (no result: CTSL1 counter, T cruzi repl, PP5 inh, p-CIP stab down)
Cc1cccc(OCCCC(=O)NNC(=O)c2ccccn2)c1	H9c2 protect 50.5 (no result: CTSL1 counter, T cruzi repl, p-CIP stab down, JMJD2C inh)
O=C(CNc1ccc2ccccc2c1)N/N=C/c1ccc(C(=O)O)cc1	none
Oc1[nH]c2ccc(Br)cc2c1N=NC(=S)N1CCOCC1	T cruzi repl 55.0
CC1CCC(C(C)C)C(OC(=O)Cn2c(-c3ccc(Cl)cc3)[n+](C)c3ccccc32)C1 (configuration not stated)	none
Cc1nn(Cc2ccccc2)c(C)c1NC(=O)Cn1nc([N+](=O)[O-])c(Cl)c1C	none
O=C(CCC1CCCN(Cc2ccc3c(c2)OCCO3)C1)NCc1ccc(F)c(F)c1 (configuration not stated)	T cruzi repl 62
Cc1ccc(S(=O)(=O)N(C)c2ccc(OCC(=O)Nc3nc(-c4ccccc4)cs3)cc2)cc1	none
CC(=O)Nc1ccc(S(=O)(=O)N(Cc2cccnc2)Cc2cc3ccccc3[nH]c2=O)cc1	H9c2 protect 63.9
CCN(CCNC(=O)C1CCCN(Cc2nc(-c3ccc(OC)cc3)oc2C)C1)c1ccccc1 (configuration not stated)	T cruzi repl 62.4
CC(NC(=O)COC(=O)CCc1nc2ccccc2c(=O)[nH]1)c1ccccc1 (configuration not stated)	none
O=C(Nc1ccccc1Cc1ccccc1)c1ccncc1	T cruzi repl 59.2
CCCCNC(=O)C1(C)CCCCN1C(=O)c1ccc2c(c1)C(C)(C)CCC2(C)C (configuration not stated)	none (no result: CTSL1 counter, T cruzi repl, PP5 inh, p-CIP stab down, JMJD2C inh)
COc1ccc2oc(C(=O)Nc3nc(-c4ccccn4)cs3)c(C)c2c1	T cruzi repl 70.0 (no result: p-CIP stab down)
O=C(CSc1nnc(C2CC2)n1C1CC1)c1cc(F)ccc1F	none (no result: CTSL1 counter, T cruzi repl, PP5 inh, p-CIP stab down, JMJD2C inh)
COC(=O)[C@@]12CCCCN1[C@H](c1ccc(-c3cc(C(C)=O)cs3)c(OC)c1)[C@H]1C(=O)N(C)C(=O)[C@H]12	none (no result: T cruzi repl, p-CIP stab down)
CCOc1ccc(C(=O)NCC2CCN(CC3CCCCC3)CC2)cc1	none (no result: CTSL1 counter, PP5 inh)
CNC(=O)c1[nH]cnc1C(=O)NCC(=O)OCc1ccccc1	none
CCOC(=O)C1(C)CCCN(C(=O)COc2ccccc2)C1 (configuration not stated)	none (no result: CTSL1 counter, T cruzi repl, PP5 inh, p-CIP stab down, JMJD2C inh)
CCc1nc(Nc2ccncc2)c2oc3ccccc3c2n1	T cruzi repl 66
O=C(O)c1ccc(-c2nn3c(=O)cc(N4CCNCC4)nc3s2)cc1	none (no result: CTSL1 counter, T cruzi repl, PP5 inh, p-CIP stab down, JMJD2C inh)
O=C(Nc1ccc(-c2nc3ccc(NC(=O)c4cccs4)cc3[nH]2)cc1)c1cccs1	none
CC(=O)NC(c1ccc(C(C)C)cc1)c1ccc2cccnc2c1O (configuration not stated)	T cruzi repl 56.2
CCCn1ncc(CN2CCCC(C(=O)c3cccc(OC(C)C)c3)C2)c1C (configuration not stated)	T cruzi repl 55.0
Cc1c(Cc2ccccc2)c(=O)n2c([nH]c3ccccc32)c1C#N	none
O=C(c1ccc(SCc2cccc(Br)c2)c([N+](=O)[O-])c1)N1CCN(c2ccccn2)CC1	T cruzi repl 58.4
O=C1CCC([N+](=O)[O-])C(c2ccccc2C(F)(F)F)N1 (configuration not stated)	none
Cc1ccc(C(=O)OCC(=O)Nc2cc(Cl)ccc2C#N)o1	none (no result: CTSL1 counter, T cruzi repl, PP5 inh, p-CIP stab down, JMJD2C inh)
O=c1[nH]c(Sc2ccc([N+](=O)[O-])cc2[N+](=O)[O-])nc2ccccc12	T cruzi repl 60.9 (no result: p-CIP stab down)
COc1ccc(OC)c(NC(=O)c2cccc(Cn3cc(Br)c([N+](=O)[O-])n3)c2)c1	T cruzi repl 64
